Experimental data collected from several papers.
Protocols differ between the studies behind these lines.
Effect on: enzyme activity
Mode: inhibitor
CHEK2: Serine/threonine-protein kinase Chk2 (CHEK2, Homo sapiens, UniProt O96017)

The remaining activity of `CC(C)(O)[C@H]1CC[C@H](Nc2ccc3ncc(-c4cccc(C(F)(F)F)c4)n3n2)CC1` is reported as 97.4% (CHEK2; 1 µM).
`Cc1sc(C(=O)NC2COC2)cc1-n1cc(NC(=O)Nc2c(F)cccc2Cl)cn1` gave a remaining activity of 95.2% (CHEK2; 10 µM).
With `Cc1ccc(NC(=O)c2ccc(C)c(C(F)(F)F)c2)cc1C#Cc1nn(C2CCC(O)CC2)c2ncnc(N)c12` (centres unmarked) the remaining activity was 103% (Serine/threonine-protein kinase Chk2 (CHEK2, Homo sapiens, UniProt O96017, I157T); 10 µM).
For `CCN(CC)c1ccc(C2=NNC(=O)CC2C)cc1[N+](=O)[O-]` (centres unmarked), the remaining activity was 101% (CHEK2; 10 µM).
`Cc1cnc(NC2CCOCC2)nc1-n1cnc(C(=O)NC(CN)c2cc(F)cc(Cl)c2)c1` (centres unmarked) has a remaining activity of 75% (CHEK2; radiometric; 1 µM).
`CC(C)(C)C(=O)c1sc(NC2CCCCC2)nc1N` has a remaining activity of 53% (CHEK2; 10 µM).
With `CC(C)(C)c1nc(-c2cccc(NS(=O)(=O)c3c(F)cccc3F)c2F)c(-c2ccnc(N)n2)s1` the remaining activity was 103% (CHEK2; radiometric; 1 µM).
With `COc1cc(Nc2cnc(C#N)c(O[C@H](C)CN(C)C)n2)ncc1-c1cnn(C)c1` the remaining activity was 31% (CHEK2; radiometric; 10 µM).
`Cn1c(=O)n(-c2ccc(C(C)(C)C#N)cc2)c2c3cc(-c4cnc5ccccc5c4)ccc3ncc21` gave a remaining activity of 80% (CHEK2; 10 µM).
`O=C(Nc1cnn(-c2csc(C(=O)NC3COC3)c2)c1)Nc1c(F)cccc1Cl` has a remaining activity of 91.5% (CHEK2; 5 µM).
For `CCCOc1ccc(OC)c(F)c1C(=O)c1ccc(C(=O)N[C@@H]2CNC[C@H]2NC(=O)c2ccc3[nH]ncc3c2)cc1`, the remaining activity was 21% (Serine/threonine-protein kinase Chk2 (CHEK2, Homo sapiens, UniProt O96017, R145W); 10 µM).
